Consider 38 variants from the RNAGym collection of RNA variant scans (doi:10.1126/science.aae0568).

This sample holds only a part of the variants without activity.

To fix the notation:
B1: tRNA (parent)
chain: GUUCCGUUGGCGUAAUGGUAACGCGUCUCCCUCCUAAGGAGAAGACUGCGGGUUCGAGUCCCGUACGGAACG

The data set covers variants of B1. The data set is described as follows: yeast fitness relative to wild type (ratio to wild type); higher = fitter; tRNA-Arg(CCU), competitive growth, 37 C, YPD. The gist of the method:
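The tRNA-Arg(CCU) gene variants were made by chemical synthesis with a 3% per-site mutation rate at 69 sites and inserted at the native genomic locus of Saccharomyces cerevisiae. After pooling, the strains were competed in YPD at 37°C for 24 hours in six parallel replicates. Gene amplicons from the start population and each end population were read by 100-nucleotide paired-end sequencing, and Darwinian fitness relative to wild type was taken from genotype frequency changes. Genotypes needed ≥ 100 starting reads, and estimates < 0.5 were set to 0.5.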
On to GUCCCGUUGGCGCAAAGGUAACGCGUCUCCCUCCUAAGGAGGAGACUGGGGGUCCGAGUCCCCUACGGAUCG, for which the yeast fitness turned out to be 0.532.
The same measure for GUCCCGUUGGCGCAAUGGUAACGUGUCUCCCUCCUAAGGAGAAGACUGCGGAUUCAAGUCCCGUACGGAACG: no more than 0.5; for GUCCCGUUGGCGUAAGGGUAACGCGUCUCCCUCCUAAGGAGAAGACUGCGGGUUCGAGUCCCGUACGGAACG: 0.823; for GUCCCGUUGGCGGAAUGGUAACGUGUCUCCCUCCUAAGGAGAAGACUGCGGGUUCGAGUCCCGUACGGAACG: 0.559.
The same measure for GUCCCGUUGGCGCAAUGGUAACGCGUCUCCCUCCUAAGGAGAAGACUGCGGGUUCGAGUCCCGUACGGAACG: 0.841; for GUCCCGUUGGCGUAAUGGCGACGCGUCUCCCUCCUAAGGAGAAGACUGCGGGUUCGAGUCCCGUACGGAACG: 0.663.
The figure for GUCCCGUUGGCGGAAUGGUAACGCGUCUCCCUCCUAAGGAGAAGACUGCGGGUUCGAGUCCCGUACGGAGCG is 0.698; for GUCCCGUUGGCGUAAUGGUAACGCGACUCCCUUCUAAGGAGAAGACUGUGGGUUCGAGUCCCGUACGGAACG it is no more than 0.5.
In the case of GUCCCGUUGGCGCAAUGGUAACGCGUCUCCCUCCUAAGGAGAAGACUGCGCGUUCGAGUCCCGUACGGAACG, the yeast fitness was no more than 0.5.
The same measure for GUCCCGUUGGCGUAAGGGUAACGCGUCUCUCUUCUAAGGAGAAGACCGCGGGUUCGAGUCCCGUACGGAACG: no more than 0.5.
Take GUCCCGUUGGCGUAAUGGAAACGCGUCUCCCUCCUAAGGAGAAGACUGCGGAUUCGAGCCCCGUAAAGAACG: the yeast fitness is no more than 0.5.
For GUCCCGUUGGCGUAAAGGUAACGCGUCUCCCUCAUAAGGAGAAGACUGCGGGCUCGAGUUCCGUACGGAACG, the yeast fitness was no more than 0.5.
The same measure for GUCCCGUUGGCGCAAUGGUAACGUGUCUCCCUCCUAAGGAGAAGACUGCGGAUUCGAGUCCCGUACGGAACG: 0.576; for GUCCCGUUGGCGUAAUGGAAACGCGUCUCCCUCCUAAGGAGAAGACUGCCGGUUCGAGUCCGGUAUGGAACG: 0.575.
The figure for GUCCCGUUGGCGUAAUGGUAACGCGCCUCCCUCCUAAGGAGUAGACUGCGGGUUCGAGUCCCGUACGGAACG is 0.939; for GUCCCGUUGGCGUAAGGGAAACGCGUCUCCCUCCUAAGGAGACGACUGCGGGUUCGUGUCCCGUACGGAACG it is no more than 0.5; for GUCCCGUUGGCGUAAUGGAAACGCGUCUCCCUCCUAAGGAGAAGACUGCGGGUUCGACUCCGGUACGGAUCG it is no more than 0.5.
The figure for GUCCCGUUGGCGCAAUGGUAGCGCGUCUCCCUCCUAAGGAGAUGACUGCGGGUUCGAGUCCCGUACGGAACG is 0.708; for GUCCCGUUGGCGUAAUGGAAACGCGUCUCCCUCCUAAGGAGAAGACUGCGGGUUCGAGUCCCGUACGGUACG it is 0.865.
Regarding GUCCCGUUGGCGCAAUGGUAACGCGUCUCCUUCCUAAGGAGAAGACUGCGGGUUCGAGUCCCGUACGGAACG, the yeast fitness was determined as 0.801.
Take GUCCCGUUGGCGUAAUGGAAACGCGUCUCCCUCCUAAGGAGAAGAAUGCGGGUUCGAGUCCCGUACGGAACG: the yeast fitness was determined as 0.716.
The figure for GUCCCGUUGGCGAAAUGGUAACGCGUCUCCUUCCUAAGGAAAAGACUGCGGGUUCGAGUCCCGUAAGGAACG is no more than 0.5; for GUCCCGUUGGCGUAAUGGAAAUACGUCUCCCUCCUAAGGAGAAGACUGCGGGUUCGAGUCCCGUACGGAACG it is no more than 0.5.
The figure for GUCCCGUUGGCGUAAUGGAAACGCGUCUCCCUCCUAAGGAGAAGACUGCGGGUUCGAGUCCCGUACGGAACG is 1.03.
The figure for GUCCCGUUGGCGUAAUGGCAACGCGUCUCCCUCCUAAGGAGAAGACUGCGGGUUCGAGUCCCGUACGGAACG is 0.929.
Turning to GUCCCGUUGGCGUAAUGGCAACGCGUCUCCCUCCUAAGGGGAAGAAUGCGGGUUCGAGUCCCGUACGGAACG, the yeast fitness was 0.74.
The figure for GUCCCGUUGGCGUAAGGGUACCGCCUCUCCCUCCUACGGUGAAGACUGCGGGUUCGAGUCCCGUACGGAACG is no more than 0.5; for GUCCCGUUGGCGUAAGGGAAACGCGUCUCCCUCCUAAGGAGACGACUGUGGGUUCGUGUCCCGUACGGAACG it is no more than 0.5.
The figure for GUCCCGUUGGCGCAAAGGUAACGCGUCUCCCUCCUAAGGAGAAGGCUGCGGGUUCGAGUCACGCACGGAACG is no more than 0.5.
The figure for GUCCCGUUGGCGUAAUGGAAACGCGUCUCCCUCCUAAGGAGAAGACUGCGGGUUCGAGUCCCGUACGAAACG is 0.698; for GUCCCGUUGGCGUAAUGGCAACGAGUCUCCCUCCUAAGGAGAAGACUGCGGGUUCGAAUCCCGUACGGAACG it is no more than 0.5; for GUCCCGUUGGCGUAAGGGAAACGCGUCUCCCUCCUAAGGAGACGACUGCGGGUUCGUGUCCCGUACGGCACG it is no more than 0.5.
Consider GUCCCGUUGGCGUAAUGGUAACGCGACUCCCUCCUAAGGAGAAGACUGCGGGUUCGAGUCCCGUACGGAACG, for which the yeast fitness worked out at 0.856.
The figure for GUCCCGUUGGCGUAAAGGUAACGCGUCUCUCUCCUAAGGCGAAGACUGCGGGUUCGAGUCCCGUACGGAACG is no more than 0.5; for GUCCCGUUGGCGCAAUGGUAACGUGUCUCCCUCCUAAGGAGAAGACUGCGGAUUCGAGUCCCGUACGAAACG it is no more than 0.5.
The figure for GUCCCGUUGGCGUAAUGGAAACGCGUCUCCCUCCUAAGGAGAGGACUGCGGGUUCGAGUCCCGUACGGAACG is 0.677.
The same measure for GUCCCGUUGGCGCAAUGGUAACGCGUCGCCCUCCUAAGGAGAAGACUGCGGGUACGAGUCCAGUACGGAACG: no more than 0.5; for GUCCCGUUGGCGCAAAGGUAACGCGUCUCCCUCCUAAGGAGAAGACUGCGGGUUCGAGUCACGCACGGAACG: 0.582.
